According to ChEMBL document CHEMBL4118063, “Design, synthesis and evaluation of aromatic heterocyclic derivatives as potent antifungal agents” (Eur J Med Chem, 2017):
Values after ≈ are worked out from the molar mass of the structure shown. Values belong to the compound of their own block, whether it stands above or below them.

What was measured:
Candida tropicalis = experiment: Antifungal activity against Candida tropicalis cgmcc 2.3739 by broth microdilution method; format: functional
How it was run: (§1)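 Serial twofold-style dilution in growth medium per NCCLS broth microdilution guidelines. Compounds dissolved in DMSO before dilution. Fluconazole and itraconazole served as positive controls. MIC was read as the lowest concentration that prevents visible fungal growth.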

Candida albicans [1] = experiment: Antifungal activity against Candida albicans ATCC SC5314 by broth microdilution method; format: functional; how it was run: as §1
Cryptococcus neoformans = experiment: Antifungal activity against Cryptococcus neoformans cgmcc 2.3161 by broth microdilution method; format: functional; how it was run: as §1
Aspergillus fumigatus = experiment: Antifungal activity against Aspergillus fumigatus GIM 3.524 by broth microdilution method; format: functional; how it was run: as §1
Candida albicans [2] = experiment: Antifungal activity against Candida albicans CPCC 400523 by broth microdilution method; format: functional; how it was run: as §1
[3] = target: T1, Lanosterol 14-alpha demethylase (Candida albicans (strain SC5314 / ATCC MYA-2876) (Yeast), UniProt P10613); experiment: Inhibition of CYP51 in Candida albicans ATCC SC5314 assessed as lanosterol content at 8 ug/ml by GS-MS analysis relative to total sterols; parameters: scale not given: the % may be the effect or the level left; conditions: at 8 µg/mL
T1 sequence (P10613 whole entry): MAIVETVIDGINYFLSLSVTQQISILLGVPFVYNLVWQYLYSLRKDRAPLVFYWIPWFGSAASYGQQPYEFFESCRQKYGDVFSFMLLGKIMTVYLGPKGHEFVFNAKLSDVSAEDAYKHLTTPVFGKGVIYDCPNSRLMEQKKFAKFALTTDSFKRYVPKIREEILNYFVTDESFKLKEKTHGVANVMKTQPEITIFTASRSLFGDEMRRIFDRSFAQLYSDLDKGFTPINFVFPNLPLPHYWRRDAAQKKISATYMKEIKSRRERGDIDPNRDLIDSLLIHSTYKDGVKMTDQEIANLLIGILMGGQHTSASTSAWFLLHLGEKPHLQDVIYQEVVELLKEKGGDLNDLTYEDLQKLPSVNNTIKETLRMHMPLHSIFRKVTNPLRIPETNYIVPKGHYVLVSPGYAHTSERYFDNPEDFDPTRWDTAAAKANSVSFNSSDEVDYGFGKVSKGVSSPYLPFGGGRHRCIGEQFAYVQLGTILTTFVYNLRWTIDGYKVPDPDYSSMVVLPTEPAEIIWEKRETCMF

[4] = target: T1, Lanosterol 14-alpha demethylase; experiment: Inhibition of CYP51 in Candida albicans ATCC SC5314 assessed as lanosterol content at 0.125 ug/ml by GS-MS analysis relative to total sterols; parameters: scale not given: the % may be the effect or the level left
[5] = target: T1, Lanosterol 14-alpha demethylase; experiment: Inhibition of CYP51 in Candida albicans ATCC SC5314 assessed as lanosterol content at 0.5 ug/ml by GS-MS analysis relative to total sterols; parameters: scale not given: the % may be the effect or the level left; conditions: at 0.5 µg/mL
[6] = target: T1, Lanosterol 14-alpha demethylase; experiment: Inhibition of CYP51 in Candida albicans ATCC SC5314 assessed as ergosterol content at 0.5 ug/ml by GS-MS analysis relative to total sterols (reference value: 98.7%); parameters: scale not given: the % may be the effect or the level left; conditions: at 0.5 µg/mL
[7] = target: T1, Lanosterol 14-alpha demethylase; experiment: Inhibition of CYP51 in Candida albicans ATCC SC5314 assessed as obtusifoliol content at 8 ug/ml by GS-MS analysis relative to total sterols (reference value: 0.6%); parameters: scale not given: the % may be the effect or the level left; conditions: at 8 µg/mL
[8] = target: T1, Lanosterol 14-alpha demethylase; experiment: Inhibition of CYP51 in Candida albicans ATCC SC5314 assessed as ergosterol content at 0.03125 ug/ml by GS-MS analysis relative to total sterols (reference value: 98.7%); parameters: scale not given: the % may be the effect or the level left
[9] = target: T1, Lanosterol 14-alpha demethylase; experiment: Inhibition of CYP51 in Candida albicans ATCC SC5314 assessed as eburicol content at 0.03125 ug/ml by GS-MS analysis relative to total sterols (reference value: 0.4%); parameters: scale not given: the % may be the effect or the level left
[10] = target: T1, Lanosterol 14-alpha demethylase; experiment: Inhibition of CYP51 in Candida albicans ATCC SC5314 assessed as obtusifoliol content at 0.03125 ug/ml by GS-MS analysis relative to total sterols (reference value: 0.6%); parameters: scale not given: the % may be the effect or the level left
[11] = target: T1, Lanosterol 14-alpha demethylase; experiment: Inhibition of CYP51 in Candida albicans ATCC SC5314 assessed as eburicol content at 0.5 ug/ml by GS-MS analysis relative to total sterols (reference value: 0.4%); parameters: scale not given: the % may be the effect or the level left; conditions: at 0.5 µg/mL
[12] = target: T1, Lanosterol 14-alpha demethylase; experiment: Inhibition of CYP51 in Candida albicans ATCC SC5314 assessed as eburicol content at 2 ug/ml by GS-MS analysis relative to total sterols (reference value: 0.4%); parameters: scale not given: the % may be the effect or the level left; conditions: at 2 µg/mL
[13] = target: T1, Lanosterol 14-alpha demethylase; experiment: Inhibition of CYP51 in Candida albicans ATCC SC5314 assessed as ergosterol content at 2 ug/ml by GS-MS analysis relative to total sterols (reference value: 98.7%); parameters: scale not given: the % may be the effect or the level left; conditions: at 2 µg/mL
[14] = target: T1, Lanosterol 14-alpha demethylase; experiment: Inhibition of CYP51 in Candida albicans ATCC SC5314 assessed as ergosterol content at 8 ug/ml by GS-MS analysis relative to total sterols (reference value: 98.7%); parameters: scale not given: the % may be the effect or the level left; conditions: at 8 µg/mL
[15] = target: T1, Lanosterol 14-alpha demethylase; experiment: Inhibition of CYP51 in Candida albicans ATCC SC5314 assessed as eburicol content at 0.125 ug/ml by GS-MS analysis relative to total sterols (reference value: 0.4%); parameters: scale not given: the % may be the effect or the level left
[16] = target: T1, Lanosterol 14-alpha demethylase; experiment: Inhibition of CYP51 in Candida albicans ATCC SC5314 assessed as decrease in ergosterol content by GS-MS analysis
[17] = target: T1, Lanosterol 14-alpha demethylase; experiment: Inhibition of CYP51 in Candida albicans ATCC SC5314 assessed as obtusifoliol content at 0.5 ug/ml by GS-MS analysis relative to total sterols (reference value: 0.6%); parameters: scale not given: the % may be the effect or the level left; conditions: at 0.5 µg/mL
[18] = target: T1, Lanosterol 14-alpha demethylase; experiment: Inhibition of CYP51 in Candida albicans ATCC SC5314 assessed as lanosterol content at 2 ug/ml by GS-MS analysis relative to total sterols; parameters: scale not given: the % may be the effect or the level left; conditions: at 2 µg/mL
Candida albicans [19] = experiment: Antifungal activity against fluconazole-resistant Candida albicans strain 103 by broth microdilution method; format: functional
How it was run: (§2)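 Broth serial dilution in 96-well plates per NCCLS guidelines; compounds dissolved in DMSO and serially diluted into growth medium; MIC taken as lowest concentration inhibiting visible fungal growth. Fluconazole-resistant clinical C. albicans isolates 100 and 103; fluconazole and itraconazole as positive controls.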

Candida albicans [20] = experiment: Antifungal activity against fluconazole-resistant Candida albicans strain 100 by broth microdilution method; format: functional; how it was run: as §2
[21] = Metabolic stability in human plasma assessed as parent compound remaining at 120 mins; format: ADME, cell-free; conditions: read-out: Stability
[22] = Metabolic stability in human plasma assessed as parent compound remaining at 60 mins; format: ADME, cell-free; conditions: read-out: Stability
[23] = target: T1, Lanosterol 14-alpha demethylase; experiment: Inhibition of CYP51 in Candida albicans ATCC SC5314 assessed as increase in eburicol content by GS-MS analysis
[24] = target: T1, Lanosterol 14-alpha demethylase; experiment: Inhibition of CYP51 in Candida albicans ATCC SC5314 assessed as ergosterol content at 0.125 ug/ml by GS-MS analysis relative to total sterols (reference value: 98.7%); parameters: scale not given: the % may be the effect or the level left
[25] = target: T1, Lanosterol 14-alpha demethylase; experiment: Inhibition of CYP51 in Candida albicans ATCC SC5314 assessed as obtusifoliol content at 2 ug/ml by GS-MS analysis relative to total sterols (reference value: 0.6%); parameters: scale not given: the % may be the effect or the level left; conditions: at 2 µg/mL
[26] = target: T1, Lanosterol 14-alpha demethylase; experiment: Inhibition of CYP51 in Candida albicans ATCC SC5314 assessed as eburicol content at 8 ug/ml by GS-MS analysis relative to total sterols (reference value: 0.4%); parameters: scale not given: the % may be the effect or the level left; conditions: at 8 µg/mL
[27] = target: T1, Lanosterol 14-alpha demethylase; experiment: Inhibition of CYP51 in Candida albicans ATCC SC5314 assessed as increase in lanosterol content by GS-MS analysis
[28] = target: T1, Lanosterol 14-alpha demethylase; experiment: Inhibition of CYP51 in Candida albicans ATCC SC5314 assessed as obtusifoliol content at 0.125 ug/ml by GS-MS analysis relative to total sterols (reference value: 0.6%); parameters: scale not given: the % may be the effect or the level left

Compound: Cc1ccc(-c2cc(C(=O)N[C@@H](Cn3ccnc3)C(=O)OCC(C)C)no2)cc1
MIC (Candida tropicalis): 0.0312 µg/mL (≈ 0.0788 µM)
MIC (Candida albicans [1]): 0.125 µg/mL (≈ 0.315 µM)
MIC (Cryptococcus neoformans): 0.5 µg/mL (≈ 1.26 µM)
MIC (Aspergillus fumigatus): 8 µg/mL (≈ 20.2 µM)
MIC (Candida albicans [2]): 0.5 µg/mL (≈ 1.26 µM)

Compound: CC(C)OC(=O)[C@H](Cn1ccnc1)NC(=O)c1cc(-c2ccccc2F)on1
Activity [3]: 26.7%
Activity [4]: 2.2%
Activity [5]: 16.7%
Activity [6]: 30.8%
Activity [7]: 8.9%
MIC (Candida tropicalis): 0.0312 µg/mL (≈ 0.0809 µM)
Activity [8]: 93.9%
Activity [9]: 1.7%
Activity [10]: 4.3%
MIC (Candida albicans [1]): 0.0625 µg/mL (≈ 0.162 µM)
Activity [11]: 45.6%
MIC (Cryptococcus neoformans): 0.5 µg/mL (≈ 1.29 µM)
MIC (Aspergillus fumigatus): 4 µg/mL (≈ 10.4 µM)
Activity [12]: 63.3%
Activity [13]: 5.4%
Activity [14]: 0.7%
Activity [15]: 4.9%
inhibition (INH) [16]: Dose-dependent effect
Activity [17]: 6.9%
Activity [18]: 22%
MIC (Candida albicans [19]): 1 µg/mL (≈ 2.59 µM)
MIC (Candida albicans [20]): 1 µg/mL (≈ 2.59 µM)
remaining at 2 h [21]: 91.8%
MIC (Candida albicans [2]): 0.25 µg/mL (≈ 0.647 µM)
remaining at 1 h [22]: 95.3%
inhibition (INH) [23]: Dose-dependent effect
Activity [24]: 85.9%
Activity [25]: 9.2%
Activity [26]: 63.7%
inhibition (INH) [27]: Dose-dependent effect
Activity [28]: 6.9%

Compound: CC(C)OC(=O)[C@H](Cn1ccnc1)NC(=O)c1cc(-c2ccccc2)on1
MIC (Candida tropicalis): 0.0625 µg/mL (≈ 0.17 µM)
MIC (Candida albicans [1]): 0.25 µg/mL (≈ 0.679 µM)
MIC (Cryptococcus neoformans): 0.5 µg/mL (≈ 1.36 µM)
MIC (Aspergillus fumigatus): 4 µg/mL (≈ 10.9 µM)
MIC (Candida albicans [2]): 0.5 µg/mL (≈ 1.36 µM)

Compound: CC(C)OC(=O)[C@H](Cn1ccnc1)NC(=O)c1ccc(-c2ccccc2)s1
MIC (Candida tropicalis): 1 µg/mL (≈ 2.61 µM)
MIC (Candida albicans [1]): 8 µg/mL (≈ 20.9 µM)
MIC (Cryptococcus neoformans): 16 µg/mL (≈ 41.7 µM)
MIC (Aspergillus fumigatus): > 16 µg/mL
MIC (Candida albicans [2]): 8 µg/mL (≈ 20.9 µM)

Now from value to compound:

MIC (Candida tropicalis): 0.125 µg/mL (≈ 0.314 µM)
MIC (Candida albicans [1]): 2 µg/mL (≈ 5.03 µM)
MIC (Cryptococcus neoformans): > 16 µg/mL
MIC (Aspergillus fumigatus): > 16 µg/mL
MIC (Candida albicans [2]): 4 µg/mL (≈ 10.1 µM)
Compound: CC(C)COC(=O)[C@H](Cn1ccnc1)NC(=O)c1ccc(-c2ccccc2)s1

MIC (Candida tropicalis): > 16 µg/mL
MIC (Candida albicans [1]): > 16 µg/mL
MIC (Cryptococcus neoformans): > 16 µg/mL
MIC (Aspergillus fumigatus): > 16 µg/mL
MIC (Candida albicans [2]): > 16 µg/mL
Compound: CC(C)COC(=O)[C@H](Cn1ccnc1)NC(=O)c1csc(-c2ccccc2)n1

MIC (Candida tropicalis): 4 µg/mL (≈ 10.5 µM)
MIC (Candida albicans [1]): > 16 µg/mL
MIC (Cryptococcus neoformans): > 16 µg/mL
MIC (Aspergillus fumigatus): > 16 µg/mL
MIC (Candida albicans [2]): > 16 µg/mL
Compound: CC(C)COC(=O)[C@H](Cn1ccnc1)NC(=O)c1ccc(-c2ccccc2)o1
